Screens as filed in PubChem BioAssay.
TROY NFkB inh – blocks TROY-dependent signaling in reporter cells. AID 1347056. inhibition, % at 10 µM. Q293 LMP1-TROYcd NF-kB luciferase reporter, 4 h. 0.98% of 360,000 active;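 active = compounds whose plate-normalised and pattern-corrected inhibition of the luciferase reporter signal at the single screening dose is 50% or more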
TWEAK-Fn14 inh – TWEAK-Fn14 signaling inhibition | TWEAK-stimulated Fn14 reporter cells, luciferase luminescence, 8 h | inhibition, % at 10 µM | 2% of 360,000 active; in the data active = inhibition above about 50%
LGR2 antag – inhibitors of bursicon-induced Drosophila LGR2 receptor cAMP signaling; HEK293 LGR2, CRE-luciferase, bursicon-stimulated, 4 h; inhibition, % at 9.99 µM; 0.35% of 380,000 active;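 active = drop in luminescence signal, shown as inhibition above about 50% in the replicate tests, limit read from the data, passing the limit was not always enough; inconclusive = probably only some replicates passing the limit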;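 note: agonist challenge used bursicon conditioned medium at about half maximal strength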
CaV13 FRET inh – Primary screen for inhibitors of IQ motif and Ca2+-dependent inactivation inhibitor domain binding in CACNA1D, Förster resonance energy transfer in living cells, …; HEK cells, CFP/YFP FRET ICDI-IQ, plate reader, 10 min; percent FRET-ratio fall versus neutral wells; 0.098% of 340,000 active; inhibition, % at 12.3 µM; AID 743397;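 active = mean replicate inhibition of at least 30% and at least 1% of replicates passing that level; inconclusive = only one of the two criteria is met; inactive = neither criterion is met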;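 note: 0% = median of the neutral control wells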
XiGFP reactiv – reactivates the inactive X chromosome in mouse fibroblasts | activation, % at 7.58 µM | 0.055% of 360,000 active | XiGFP mouse fibroblasts, % GFP-positive cells imaging, 3 d; cells co-treated with 5-aza-dC sensitizer; scaled so ellipticine positive control = 100%;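 active = mean normalized replicate activation at least 10% and every replicate at or above 10%; inconclusive = only one of the two criteria met; inactive = mean below 10% and not all replicates reach 10%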;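 note: 0% = median of on-plate neutral control wells and 100% = ellipticine 6 µM median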
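System: XiGFP fibroblasts, SV40-immortalized. Medium: DMEM plus 5-aza-dC sensitizer. Doses: single point. Timing: 3 d treatment, 15 min room-temperature fixation. Control set: ellipticine 6 µM.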
Numbers without * were called inactive; ? = inconclusive; nt = no result given; + = active, no number. Most compounds without a hit are left out; they make up all but 2% or so of the library.

SMILES	TROY NFkB inh	TWEAK-Fn14 inh	LGR2 antag	CaV13 FRET inh	XiGFP reactiv
C=C1C(=O)C23CCC4C(C)(C(=O)OC)CCCC4(C)C2CCC1(O)C3 (configuration not stated)	88*	98*	nt	-7	4
N#C[C@H]1[C@@H](c2ccc(C#CCC3CCCC3)cc2)[C@H](CO)N1C(=O)c1ccccn1	nt	nt	5	nt	0
COc1ccc(C(=O)N/N=C\c2coc3ccc(C)cc3c2=O)cc1	18	54*	23	-6	0
C[C@@H]1CN([C@@H](C)CO)C(=O)c2cccc(NC(=O)Nc3ccc(F)cc3)c2O[C@H]1CN(C)Cc1ccc(Oc2ccccc2)cc1	nt	nt	8	nt	0
CCc1ccc2[nH]c(=O)c(CN(CCN3CCCC3)C(=O)NC3CCCCC3)cc2c1	nt	85*	nt	-5	nt
COc1ccc2c3c(n(C)c2c1)[C@H](CO)N(C(=O)Nc1ccc(F)cc1)CC31CCN(C(=O)CC2CC2)CC1	nt	nt	10	nt	0
O=S(=O)(CCSc1nc2ccccc2s1)c1nc2ccccc2s1	69*	83*	nt	-5	nt
Cc1ccccc1N=C1NN=C(c2ccccc2F)CS1	57*	68*	nt	-5	0
O=C(c1ccc2c(=O)n(CCc3ccccc3)c(=O)[nH]c2c1)N1CCN(c2ccc(F)cc2)CC1	58*	74*	0	-5	0
COCCn1c(=N)c(S(=O)(=O)c2ccc(Br)cc2)cc2c(=O)n3ccccc3nc21	-4	-1	8	3	0
c1ccc(Nc2nc(NCc3ccco3)c3ccccc3n2)cc1	-6	52*	6	0	0
CCCNC(=O)C[C@@H]1CC[C@@H]2[C@H](COc3ccc(NC(=O)c4cc(C)on4)cc3C(=O)N2C)O1	nt	nt	-3	nt	0
COc1ccc(C#Cc2cnc3c(c2)C(=O)N([C@H](C)CO)C[C@H](C)[C@H](CN(C)C)O3)cc1	nt	nt	-1	nt	-1
COc1ccc(NC(=O)N[C@H]2CC[C@@H](CCNC(=O)c3cc(Cl)cc(Cl)c3)O[C@@H]2CO)cc1	nt	nt	21	nt	1
CC1CCc2nc(NC(=O)c3ccco3)sc2C1 (configuration not stated)	66*	96*	nt	-2	nt
CCOCCCNC(=O)c1cc2c(s1)-c1ccccc1SC2	0	-15	5	-19	0
Nc1ccc(C(=O)N/N=C\c2ccc(OC(=O)c3ccccc3Cl)cc2)cc1	12	-10	5	-1	0
COc1ccc(NC(=O)c2cnn(-c3ccccc3)c2C)cc1OC	-43	-21	-44	-20	0
CCCCC1C(=O)N(c2ccccc2)N(c2ccc(O)cc2)C1=O (configuration not stated)	55*	84*	nt	-6	3
C[C@H](CO)N1C[C@H](C)[C@H](CN(C)Cc2ccccn2)Oc2ncc(-c3ccccc3)cc2C1=O	nt	nt	2	nt	0
C[C@@H]1CN([C@H](C)CO)C(=O)c2cc(C#CC3CCCC3)cnc2O[C@H]1CN(C)C(=O)c1ccncc1	nt	nt	9	nt	0
Cc1ccc(NC(=O)c2nc(S(=O)(=O)Cc3ccccc3)ncc2Cl)cc1	80*	67*	4	-16	1
COc1cc2cc(C(=O)Nc3ccc4c(c3)OCCO4)[nH]c2cc1OC	77*	93*	23	-15	0
CC(C)(C)OC(=O)NCc1ccc(CNC(=O)c2[nH]cnc2C(=O)Nc2ccccc2F)cc1	40	54*	?	-5	0
Cc1ccc(-c2nn3c(C)nnc3s2)cc1NC(=O)c1cccs1	3	-3	nt	-7	nt
SMILES	TROY NFkB inh	TWEAK-Fn14 inh	LGR2 antag	CaV13 FRET inh	XiGFP reactiv
Cc1cccc(NC(=O)CSc2nc3ccccc3c3nc(CCc4c(C)n[nH]c4C)nn23)c1	1	60*	nt	-4	nt
Cc1cc(C)c(NS(=O)(=O)c2cccc3cccnc23)c(C)c1	-2	-9	-7	-7	0
CO[C@@H]1CN(C)C(=O)c2ccc(NC(=O)CC(F)(F)F)cc2OC[C@@H](C)N(C(C)=O)C[C@@H]1C	nt	nt	0	nt	0
COc1nc(=O)n(C2C=CC(=O)O2)cc1F (configuration not stated)	-12	64*	-23	-5	1
CC(C)c1c(C(=O)N/N=C/c2cccc(OCc3ccccc3)c2)nnn1-c1nonc1N	58*	43	13	-3	0
O[C@H]1CN(CC2CCCCC2)[C@@H](c2ccc(Cl)cc2)C[C@@H]1n1cc(-c2ccc(F)cc2)nn1	10	50*	5	-3	0
Cc1ccnc2nc(C(=O)Nc3nc4ccccc4s3)nn12	-46	67*	18	-2	0
Cc1csc(NC(=O)c2ccc3ccccc3n2)n1	-44	26	-112	-7	0
O=C(COc1ccccc1)NNC(=S)NC(=O)c1ccccc1	-6	1	-46	-2	0
CCCNC(=O)N1C[C@H](C)[C@H](OC)CN(C)C(=O)c2ccc(NC(=O)C3CCC3)cc2OC[C@H]1C	nt	nt	-9	nt	0
Cc1ccc2nc3cc([N+](=O)[O-])cc([N+](=O)[O-])c3cc2c1	52*	87*	?	-8	1
O=C(CSc1nnc(-c2cccnc2)s1)Nc1ccnc2ccccc12	32	61*	9	-5	0
COc1ccc(-c2n[nH]c(C)c2-c2ccc(Cl)cc2)c(O)c1	10	2	nt	-5	nt
O=C(c1ccc2c(=O)n(CCc3ccccc3)c(=O)[nH]c2c1)N1CCN(c2ccccc2)CC1	35	38	nt	nt	nt
COCCCNC(=O)C1CCC(=O)N1Cc1ccccc1Cl (configuration not stated)	nt	85*	-11	-5	nt
CC(=O)N=c1sc2cc(C)ccc2n1C	4	52*	-37	nt	nt
Cn1cnc(S(=O)(=O)Nc2ccc(C(F)(F)F)cc2)c1	0	-5	nt	nt	nt
C=CCNc1ccc(N2C(=O)C3CCC(C)CC3C2=O)cc1[N+](=O)[O-] (configuration not stated)	nt	nt	-13	-2	0
CCc1ccc(C(=O)COC(=O)CNC(=O)C2CCCCC2)cc1	76*	66*	-32	-6	0
Cc1cc(NC(=O)C2CCCN2C(=O)Nc2cccc(Cl)c2)ccc1-n1cnnn1 (configuration not stated)	9	55*	23	2	0
O=[N+]([O-])c1ccc(-c2cnc3ccccc3n2)cc1	-55	-11	nt	-3	0
COc1cccc(-c2ccc3c(c2)O[C@@H](CN(C)Cc2ccncc2)[C@@H](C)CN([C@H](C)CO)S3(=O)=O)c1	nt	nt	-24	nt	0
CC(=O)c1cc2c(C)c(C(=O)c3ccccc3)oc2cc1O	38	55*	21	-6	0
OCc1cn(-c2ccccc2)nc1-c1ccc(-c2nn(-c3ccccc3)cc2CO)cc1	27	52*	12	nt	nt
